Here are results for one compound from ChEMBL document CHEMBL1671761, “Preclinical characterization of BI 201335, a C-terminal carboxylic acid inhibitor of the hepatitis C virus NS3-NS4A protease” (Antimicrob Agents Chemother, 2010).

One data set has as its system Hepatitis C virus. The data set can be described thus: Inhibition of HCV 1b NS3/4A protease. Set-up: species or system Hepatitis C virus subtype 1b. As to conditions: read-out: Ki(app). An outline of the steps: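 Full-length NS3 coexpressed with the 54-residue NS4A, 0.5 nM (2.5 nM for genotype 1a). Substrate was 5 μM anthranilyl-DDIVPAbu[C(O)-O]AMY(3-NO2)TW-OH in 50 mM Tris pH 8.0, 0.25 M citrate, 0.01% dodecylmaltoside, 1 mM TCEP, 5% DMSO. Run at 23°C for 60-70 min, stopped with MES pH 5.8, read by product fluorescence. IC50 converted to apparent Ki via IC50=Ki(1+[S]/Km). Mean ± SD, ≥3 experiments.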

The target in the next data set is Caspase-7 (Homo sapiens) (UniProt P55210). Kind of data set: Inhibition of human caspase-7 at 10 uM.
The species named for data set [1] is Rattus norvegicus. The data set can be described thus: Inhibition of rat sodium channel site 2 at 10 uM.
Data set [2] has as its target Small conductance calcium-activated potassium channel (Rattus norvegicus) (UniProt P70604+P70606+P70605). The data set can be described thus: Inhibition of rat Small conductance calcium-activated potassium channel at 10 uM. It is filed as protein assay.
Data set [3] is filed under the species Rattus norvegicus. The data set can be described thus: Inhibition of rat 5-HT3 receptor at 10 uM.
The target in data set [4] is D(2) dopamine receptor (Homo sapiens) (UniProt P14416). The data set can be described thus: Inhibition of human dopamine receptor 2s at 10 uM.
In data set [5] the target is Tissue-type plasminogen activator (Homo sapiens) (UniProt P00750). Kind of data set: Inhibition of human tPA at 10 uM.
Data set [6] deals with Alpha-2A adrenergic receptor (Rattus norvegicus) (UniProt P22909). The data set can be described thus: Inhibition of rat adrenergic receptor Alpha-2 at 10 uM.
Data set [7] deals with Coagulation factor X (Homo sapiens) (UniProt P00742). Kind of data set: Inhibition of human factor 10a at 10 uM.
The species named for data set [8] is Rattus norvegicus. The data set can be described thus: Inhibition of rat GABA-A receptor, agonist site at 10 uM. It counts as functional.
The target of data set [9] is D(3) dopamine receptor (Homo sapiens) (UniProt P35462). Kind of data set: Inhibition of human dopamine receptor 3 at 10 uM.
The target in data set [10] is Disintegrin and metalloproteinase domain-containing protein 17 (Homo sapiens) (UniProt P78536). Kind of data set: Inhibition of human TACE at 10 uM.
Data set [11] is described as follows: AUC in rat at 5 mg/kg, po. As to conditions: plasma. Further details: dose 5 mg/kg, route oral. It counts as ADME, organism-based. In a few lines: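 Single oral dose of 5 mg/kg in 0.5% Methocel with 0.3% Tween 80 (10 ml/kg) to fasted male animals: Sprague-Dawley rats (275-300 g, overnight fast with 10% dextrose water), rhesus monkeys, beagle dogs. Rat blood from cannulated carotid at 0-8 h, pooled from 3 rats per time point; monkey/dog n=3. Plasma solid-phase extracted, LC-MS/MS at m/z 869.3; noncompartmental analysis.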

Data set [12] has as its target D(2) dopamine receptor (Homo sapiens) (UniProt P14416). Kind of data set: Inhibition of human dopamine receptor 2L at 10 uM.
For another data set, the species on record is Homo sapiens. The data set can be described thus: Inhibition of human dopamine receptor 4.2 at 10 uM.
Data set [13] is described as follows: Mean retention time in monkey at 5 mg/kg, po. It is filed as ADME, organism-based, Macaca mulatta. Further details: dose 5 mg/kg, route oral. As to conditions: rhesus monkey, in vivo. In a few lines: (§1)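 Fasted male rhesus monkeys (3.0-4.8 kg) given a single oral dose in 0.5% Methocel/0.3% Tween 80. Plasma taken by solid-phase extraction and measured by LC-MS/MS at m/z 869.3 (LOQ 10 nM). Noncompartmental analysis. Mean ± SE for three males.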

The target of data set [14] is D(4) dopamine receptor (Homo sapiens) (UniProt P21917). Kind of data set: Inhibition of human dopamine receptor 4.4 at 10 uM.
Data set [15] is described as follows: Tmax in monkey at 5 mg/kg, po. It is filed as ADME, organism-based, Macaca mulatta. Set-up: dose 5 mg/kg, route oral. As to conditions: rhesus monkey, in vivo. An outline of the steps:
as §1

Data set [16] has as its target Neprilysin (Homo sapiens) (UniProt P08473). Kind of data set: Inhibition of human neutral endopeptidase from HUV-EC-C cells at 10 uM by fluorimetry.
For the next data set, the species on record is Mesocricetus auratus. Kind of data set: Inhibition of syrian hamster potassium channel-ATP at 10 uM.
Data set [17] addresses Serine/threonine protein phosphatase PP2B-alpha catalytic subunit (Homo sapiens) (UniProt P16298). The data set can be described thus: Inhibition of human PP2B at 10 uM.
Data set [18] has as its target Matrilysin (Homo sapiens) (UniProt P09237). The data set can be described thus: Inhibition of human MMP-7 at 10 uM.

Sequence of D(2) dopamine receptor (Homo sapiens) (P14416 whole entry): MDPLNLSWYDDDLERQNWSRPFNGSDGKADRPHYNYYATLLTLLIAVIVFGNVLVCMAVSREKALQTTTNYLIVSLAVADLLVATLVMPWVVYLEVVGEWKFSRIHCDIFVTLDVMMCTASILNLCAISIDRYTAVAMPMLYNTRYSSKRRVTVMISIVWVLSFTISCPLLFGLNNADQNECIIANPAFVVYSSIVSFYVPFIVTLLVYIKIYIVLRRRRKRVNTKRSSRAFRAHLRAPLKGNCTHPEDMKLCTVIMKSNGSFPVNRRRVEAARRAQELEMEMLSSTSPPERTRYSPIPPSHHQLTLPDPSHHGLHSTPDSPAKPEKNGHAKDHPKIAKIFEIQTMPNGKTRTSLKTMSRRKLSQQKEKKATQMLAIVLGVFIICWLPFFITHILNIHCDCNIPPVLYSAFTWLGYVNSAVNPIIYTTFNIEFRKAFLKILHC
Sequence of D(3) dopamine receptor (Homo sapiens) (P35462 whole entry, the tested form may be a part): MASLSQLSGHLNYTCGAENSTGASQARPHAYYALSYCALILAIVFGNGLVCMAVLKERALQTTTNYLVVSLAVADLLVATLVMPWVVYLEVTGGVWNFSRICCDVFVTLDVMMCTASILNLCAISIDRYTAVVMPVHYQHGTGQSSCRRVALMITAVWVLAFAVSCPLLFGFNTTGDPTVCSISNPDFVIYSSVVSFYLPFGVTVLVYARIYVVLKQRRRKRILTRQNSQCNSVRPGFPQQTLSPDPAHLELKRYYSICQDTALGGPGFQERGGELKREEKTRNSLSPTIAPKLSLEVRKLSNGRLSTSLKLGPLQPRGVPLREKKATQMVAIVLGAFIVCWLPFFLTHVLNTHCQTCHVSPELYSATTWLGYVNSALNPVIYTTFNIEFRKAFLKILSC
Sequence of Tissue-type plasminogen activator (Homo sapiens) (P00750 36-562 limits assumed): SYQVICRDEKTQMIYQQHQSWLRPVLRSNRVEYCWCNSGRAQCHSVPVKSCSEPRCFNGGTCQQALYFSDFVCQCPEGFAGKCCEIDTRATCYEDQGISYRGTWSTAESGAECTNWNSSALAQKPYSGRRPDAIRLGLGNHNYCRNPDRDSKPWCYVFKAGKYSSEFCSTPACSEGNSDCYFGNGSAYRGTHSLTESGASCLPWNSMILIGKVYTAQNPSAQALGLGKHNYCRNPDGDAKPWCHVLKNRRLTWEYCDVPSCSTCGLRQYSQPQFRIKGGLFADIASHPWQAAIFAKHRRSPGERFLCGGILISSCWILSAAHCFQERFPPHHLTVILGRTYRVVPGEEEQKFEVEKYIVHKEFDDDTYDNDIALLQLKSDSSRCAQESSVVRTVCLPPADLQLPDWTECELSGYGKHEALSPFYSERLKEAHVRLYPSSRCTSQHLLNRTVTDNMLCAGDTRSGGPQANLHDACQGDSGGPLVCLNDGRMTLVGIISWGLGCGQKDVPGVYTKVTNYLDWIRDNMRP
Sequence of Caspase-7 (Homo sapiens) (P55210 24-198 limits assumed): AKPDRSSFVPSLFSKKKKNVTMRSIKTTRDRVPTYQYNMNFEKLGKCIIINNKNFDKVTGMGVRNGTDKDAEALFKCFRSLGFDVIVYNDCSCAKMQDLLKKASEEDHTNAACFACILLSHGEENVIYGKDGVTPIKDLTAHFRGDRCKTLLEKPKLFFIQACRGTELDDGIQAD
Sequence of Caspase-7 (Homo sapiens) (P55210 207-303 limits assumed): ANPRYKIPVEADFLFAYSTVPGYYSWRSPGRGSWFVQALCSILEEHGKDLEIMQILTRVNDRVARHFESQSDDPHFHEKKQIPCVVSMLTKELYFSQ
Sequence of Alpha-2A adrenergic receptor (Rattus norvegicus) (P22909 whole entry): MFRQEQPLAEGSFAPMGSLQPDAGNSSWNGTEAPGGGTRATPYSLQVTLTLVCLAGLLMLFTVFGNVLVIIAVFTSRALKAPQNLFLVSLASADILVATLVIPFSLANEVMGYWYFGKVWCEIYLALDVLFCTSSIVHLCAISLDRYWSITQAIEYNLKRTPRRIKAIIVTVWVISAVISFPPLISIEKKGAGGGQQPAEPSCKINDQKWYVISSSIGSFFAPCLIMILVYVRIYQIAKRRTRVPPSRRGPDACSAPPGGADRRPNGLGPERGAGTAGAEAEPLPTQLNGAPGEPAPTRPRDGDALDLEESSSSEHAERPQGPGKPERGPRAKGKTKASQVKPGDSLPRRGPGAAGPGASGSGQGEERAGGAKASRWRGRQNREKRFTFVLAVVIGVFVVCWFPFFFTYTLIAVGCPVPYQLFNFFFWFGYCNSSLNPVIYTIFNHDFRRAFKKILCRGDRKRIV
Sequence of Disintegrin and metalloproteinase domain-containing protein 17 (Homo sapiens) (P78536 whole entry, the tested form may be a part): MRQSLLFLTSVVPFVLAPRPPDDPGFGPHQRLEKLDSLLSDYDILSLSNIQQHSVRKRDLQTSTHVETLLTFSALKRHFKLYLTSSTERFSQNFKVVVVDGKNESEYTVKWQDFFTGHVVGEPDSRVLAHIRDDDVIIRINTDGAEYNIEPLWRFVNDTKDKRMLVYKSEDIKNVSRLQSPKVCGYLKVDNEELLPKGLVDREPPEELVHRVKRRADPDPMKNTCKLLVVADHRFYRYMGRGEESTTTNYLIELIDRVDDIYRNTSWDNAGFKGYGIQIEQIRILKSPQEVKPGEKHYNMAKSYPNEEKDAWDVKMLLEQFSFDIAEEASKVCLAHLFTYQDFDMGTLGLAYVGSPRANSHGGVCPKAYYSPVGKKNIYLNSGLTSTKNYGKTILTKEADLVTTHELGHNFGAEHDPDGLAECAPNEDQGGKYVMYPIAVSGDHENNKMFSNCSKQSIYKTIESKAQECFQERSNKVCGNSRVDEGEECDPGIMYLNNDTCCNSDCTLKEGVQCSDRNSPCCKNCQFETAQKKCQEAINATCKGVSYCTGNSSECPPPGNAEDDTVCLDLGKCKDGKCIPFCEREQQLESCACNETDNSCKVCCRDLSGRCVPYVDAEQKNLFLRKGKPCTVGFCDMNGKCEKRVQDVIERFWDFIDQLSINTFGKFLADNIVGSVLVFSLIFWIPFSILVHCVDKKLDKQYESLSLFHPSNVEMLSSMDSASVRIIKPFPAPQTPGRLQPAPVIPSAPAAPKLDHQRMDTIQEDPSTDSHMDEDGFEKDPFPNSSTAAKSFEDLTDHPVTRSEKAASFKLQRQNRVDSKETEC
Sequence of Coagulation factor X (Homo sapiens) (P00742 41-179 limits assumed): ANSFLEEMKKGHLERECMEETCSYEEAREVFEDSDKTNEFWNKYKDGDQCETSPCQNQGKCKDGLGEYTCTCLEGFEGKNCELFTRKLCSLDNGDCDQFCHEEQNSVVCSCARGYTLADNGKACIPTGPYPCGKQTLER
Sequence of Coagulation factor X (Homo sapiens) (P00742 235-488 limits assumed): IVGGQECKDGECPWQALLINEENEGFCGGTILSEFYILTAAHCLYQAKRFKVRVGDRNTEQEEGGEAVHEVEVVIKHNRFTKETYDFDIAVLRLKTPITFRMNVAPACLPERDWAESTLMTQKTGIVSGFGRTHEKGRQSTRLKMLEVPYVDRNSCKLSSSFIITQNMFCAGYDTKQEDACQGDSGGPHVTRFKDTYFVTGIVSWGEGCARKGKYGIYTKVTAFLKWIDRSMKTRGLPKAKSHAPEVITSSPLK
Sequence of Matrilysin (Homo sapiens) (P09237 whole entry): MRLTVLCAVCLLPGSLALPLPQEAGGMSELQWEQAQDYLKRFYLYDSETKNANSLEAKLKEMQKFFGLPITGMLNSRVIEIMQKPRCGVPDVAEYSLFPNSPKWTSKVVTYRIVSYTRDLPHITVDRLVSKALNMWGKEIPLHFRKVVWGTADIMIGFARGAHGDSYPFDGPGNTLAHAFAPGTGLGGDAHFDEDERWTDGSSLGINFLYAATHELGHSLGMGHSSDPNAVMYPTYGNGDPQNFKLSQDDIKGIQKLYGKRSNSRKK
Sequence of Neprilysin (Homo sapiens) (P08473 whole entry): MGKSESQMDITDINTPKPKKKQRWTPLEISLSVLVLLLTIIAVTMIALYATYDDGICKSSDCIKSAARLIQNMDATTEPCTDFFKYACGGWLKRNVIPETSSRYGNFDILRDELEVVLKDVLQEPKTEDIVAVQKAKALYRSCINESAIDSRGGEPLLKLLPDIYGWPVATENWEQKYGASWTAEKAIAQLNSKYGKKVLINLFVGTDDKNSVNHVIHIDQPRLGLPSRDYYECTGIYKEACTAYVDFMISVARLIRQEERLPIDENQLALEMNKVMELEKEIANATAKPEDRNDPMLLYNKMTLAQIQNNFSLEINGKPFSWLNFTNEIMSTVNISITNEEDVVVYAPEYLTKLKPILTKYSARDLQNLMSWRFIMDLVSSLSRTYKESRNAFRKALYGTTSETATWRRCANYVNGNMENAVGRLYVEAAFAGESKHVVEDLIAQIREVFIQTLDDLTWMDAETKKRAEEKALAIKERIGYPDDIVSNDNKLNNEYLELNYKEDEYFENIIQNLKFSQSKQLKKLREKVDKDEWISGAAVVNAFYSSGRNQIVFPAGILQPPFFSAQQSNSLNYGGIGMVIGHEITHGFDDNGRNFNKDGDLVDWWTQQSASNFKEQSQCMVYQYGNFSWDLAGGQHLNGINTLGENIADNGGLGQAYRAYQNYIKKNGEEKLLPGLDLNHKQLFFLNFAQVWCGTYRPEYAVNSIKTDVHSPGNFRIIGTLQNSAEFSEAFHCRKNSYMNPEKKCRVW
Sequence of D(4) dopamine receptor (Homo sapiens) (P21917 whole entry): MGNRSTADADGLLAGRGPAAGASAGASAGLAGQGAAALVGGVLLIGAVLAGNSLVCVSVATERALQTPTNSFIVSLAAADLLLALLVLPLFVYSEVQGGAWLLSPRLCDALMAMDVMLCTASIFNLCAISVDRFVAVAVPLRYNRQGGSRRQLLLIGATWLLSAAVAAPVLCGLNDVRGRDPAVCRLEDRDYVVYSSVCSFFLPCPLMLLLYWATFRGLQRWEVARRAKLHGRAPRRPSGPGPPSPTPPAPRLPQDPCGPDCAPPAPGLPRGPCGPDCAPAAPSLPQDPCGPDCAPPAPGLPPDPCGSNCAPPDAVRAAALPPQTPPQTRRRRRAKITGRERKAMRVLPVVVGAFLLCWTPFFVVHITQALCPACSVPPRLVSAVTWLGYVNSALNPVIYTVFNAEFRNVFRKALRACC

Usually inhibition stands for the percentage by which the read-out fell short of the control. The AUC is concentration integrated over time. The MRT is a mean duration of stay, worked out from the concentration-time curve. Broadly, the Tmax is the time at which the peak concentration occurs. For `C=C[C@@H]1C[C@]1(NC(=O)[C@@H]1C[C@@H](Oc2cc(-c3csc(NC(=O)C(C)C)n3)nc3c(Br)c(OC)ccc23)CN1C(=O)[C@@H](NC(=O)OC1CCCC1)C(C)(C)C)C(=O)O`, the Ki in the data set with Hepatitis C virus was found to be 2.8 nM. Moreover, the inhibition was found to be 28% against Caspase-7 (Homo sapiens); 12% in the data set listed under Rattus norvegicus [1]; 2% in [2]; 7% in the data set listed under Rattus norvegicus [3]; 10% in [4]; 2% in data set [5]. The inhibition in data set [6] came to 18%; in [7], 5%; in the data set listed under Rattus norvegicus [8], 16%; in data set [9] it was 4%; in data set [10] it was 77%; in [12], 1%. The inhibition was 58% in the data set filed under Homo sapiens; 39% in [14]; 14% in data set [16]; 12% in the data set listed under Mesocricetus auratus; 50% in data set [17]; 6% in data set [18]. The same compound showed an AUC in data set [11] of 1.55 µM·h. In data set [13], this compound yielded an MRT of 2.6 h. For the same compound, the Tmax in data set [15] came out at 2 h.
